Reference: ChEMBL document CHEMBL1135661, “Design of noncovalent inhibitors of human cathepsin L. From the 96-residue proregion to optimized tripeptides” (J Med Chem, 2002)
Peptide text beside a SMILES is read from it. * marks the point of attachment. Phenylacetyl(4-Ph) = O=C(Cc1ccc(-c2ccccc2)cc1)*

What was measured:
Procathepsin L = Procathepsin L (Homo sapiens, UniProt P07711); assay: Inhibitory activity against human Cathepsin L
Cathepsin B = Cathepsin B (Homo sapiens, UniProt P07858); assay: Specificity of Cathepsin B inhibition by the compound
Outline: (§1)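 Recombinant human cathepsins B and K were expressed in Pichia pastoris and stored inhibited with MMTS or HgCl2 (B at 4 °C, K at −80 °C). Both were reactivated with 2 mM DTT and E-64 titrated. Cbz-Phe-Arg-MCA was kept well below KM, at 25 °C, pH 6.0 (50 mM phosphate, 5 mM EDTA, 0.2 M NaCl, 3% DMSO). Read-out was fluorescence at 380/440 nm. Ki came from 1/vs vs [I] plots or slow-binding analysis.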

Cathepsin K = target: T1, Cathepsin K (Homo sapiens, UniProt P43235); assay: Specificity of Cathepsin K inhibition by the compound; outline: as §1
T1 sequence (P43235 whole entry): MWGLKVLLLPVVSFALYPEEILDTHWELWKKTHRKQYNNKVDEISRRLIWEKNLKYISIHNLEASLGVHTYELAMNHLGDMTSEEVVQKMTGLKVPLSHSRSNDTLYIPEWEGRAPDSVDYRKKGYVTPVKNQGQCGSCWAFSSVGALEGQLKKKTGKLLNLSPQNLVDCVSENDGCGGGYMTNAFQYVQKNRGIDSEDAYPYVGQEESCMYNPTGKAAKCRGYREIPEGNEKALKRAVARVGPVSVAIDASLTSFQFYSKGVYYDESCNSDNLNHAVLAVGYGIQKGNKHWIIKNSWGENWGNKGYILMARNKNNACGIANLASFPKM

Procathepsin L, sequence (P07711 whole entry): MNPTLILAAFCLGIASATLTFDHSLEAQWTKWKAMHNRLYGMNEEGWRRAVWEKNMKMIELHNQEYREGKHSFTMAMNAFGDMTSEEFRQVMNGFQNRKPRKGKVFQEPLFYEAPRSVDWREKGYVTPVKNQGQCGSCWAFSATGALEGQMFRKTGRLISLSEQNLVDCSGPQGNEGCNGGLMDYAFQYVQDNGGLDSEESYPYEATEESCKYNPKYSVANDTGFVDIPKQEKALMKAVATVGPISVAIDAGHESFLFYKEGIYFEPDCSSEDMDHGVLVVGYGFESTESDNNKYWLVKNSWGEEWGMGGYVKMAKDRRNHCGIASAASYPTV

Row | Structure (SMILES) | Ki (Procathepsin L) [nM] | Ki (Cathepsin B) [nM] | Ki (Cathepsin K) [nM]
1 | N=C(N)NCCC[C@@H](NC(=O)[C@H](CO)NC(=O)Cc1ccc(-c2ccccc2)cc1)C(=O)N[C@@H](Cc1ccccc1)C(=O)N[C@@H](Cc1ccccc1)C(N)=O | 74000 | – | –
2 | CSC[C@@H](NC(=O)Cc1ccc(-c2ccccc2)cc1)C(=O)N[C@@H](CCCN=C(N)N)C(=O)N[C@@H](CC(C)C)C(=O)NCCc1ccccc1 | 270 | – | –
3 | N=C(N)NCCC[C@H](NC(=O)[C@H](CCCN=C(N)N)NC(=O)[C@H](CS)NC(=O)Cc1ccc(-c2ccccc2)cc1)C(=O)NCCc1ccccc1 | 3900 | – | –
4 | N=C(N)NCCC[C@H](NC(=O)[C@H](CS)NC(=O)Cc1ccc(-c2ccccc2)cc1)C(=O)N[C@@H](Cc1ccc(O)cc1)C(=O)NCCc1ccccc1 | – | 15000 | 2900
5 | CSCC[C@H](NC(=O)[C@H](CCCN=C(N)N)NC(=O)[C@@H](CSC)NC(=O)Cc1ccc(-c2ccccc2)cc1)C(=O)NCCc1ccccc1 | 240 | – | –
6 | N=C(N)NCCC[C@H](NC(=O)[C@H](CS)NC(=O)Cc1ccc(-c2ccccc2)cc1)C(=O)N[C@@H](Cc1ccc(-c2ccccc2)cc1)C(=O)NCCc1ccccc1 | 270 | – | –
7 | NC(=O)C[C@H](NC(=O)Cc1ccc(-c2ccccc2)cc1)C(=O)N[C@H](CCCN=C(N)N)C(=O)N[C@@H](Cc1ccccc1)C(=O)NC(Cc1ccccc1)C(N)=O (some centres not stated) | 38000 | – | –
8 | CSCC[C@H](NC(C)=O)C(=O)N[C@@H](CC(N)=O)C(=O)NCC(=O)N[C@@H](Cc1ccccc1)C(=O)N[C@@H](CCC(N)=O)C(N)=O (Ac-MNGFQ-NH2) | > 100000 | – | –
9 | CSC[C@H](NC(=O)Cc1ccc(-c2ccccc2)cc1)C(=O)NCC(=O)N[C@@H](Cc1ccccc1)C(=O)N[C@@H](Cc1ccccc1)C(N)=O ({Phenylacetyl(4-Ph)}-C(Me)GFF-NH2) | 930 | – | –

More lines, now with the values ahead:

Row | Ki (Procathepsin L) [nM] | Ki (Cathepsin B) [nM] | Ki (Cathepsin K) [nM] | Structure (SMILES)
10 | 160 | – | – | N=C(N)NCCC[C@H](NC(=O)[C@H](CS)NC(=O)Cc1ccc(-c2ccccc2)cc1)C(=O)N[C@@H](Cc1ccc2ccccc2c1)C(=O)NCCc1ccccc1
11 | 160 | – | – | N=C(N)NCCC[C@H](NC(=O)[C@H](CS)NC(=O)Cc1ccc(-c2ccccc2)cc1)C(=O)N[C@@H](CC1CCCCC1)C(=O)NCCc1ccccc1
12 | 67 | 560 | 1000 | N=C(N)NCCC[C@H](NC(=O)[C@H](CS)NC(=O)Cc1ccc(-c2ccccc2)cc1)C(=O)N[C@@H](Cc1c[nH]c2ccccc12)C(=O)NCCc1ccccc1
13 | 210 | – | – | CC[C@H](NC(=O)[C@H](CCCN=C(N)N)NC(=O)[C@H](CS)NC(=O)Cc1ccc(-c2ccccc2)cc1)C(=O)NCCc1ccccc1
14 | 170 | – | – | N=C(N)NCCC[C@@H](NC(=O)[C@H](CS)NC(=O)Cc1ccc(-c2ccccc2)cc1)C(=O)N[C@@H](Cc1ccccc1)C(=O)N[C@@H](Cc1ccccc1)C(N)=O (stereo in doubt; 4)
